The test system of assay [1] is D/D domain of RIIα (RIIα-D/D(1–44)). As to the kind of experiment: Isothermal titration calorimetry. The conditions noted are these: ITC, one-site model, 25 °C, pH 7.5; three independent measurements. It counts as binding, human. The method, boiled down:
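Run in 20 mM Hepes, pH 7.5, 150 mM NaCl at 25 °C. Cell held RIIα D/D domain at 20 μM, and the syringe held the test AKAP18β(43–83) peptide at 100 μM. There were 25–30 injections of 10–12 μl at 5–20 min intervals. Incremental heat per mole was fitted by non-linear least squares to a one-site model, and protein concentration was adjusted by the fit.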

In the next assay the test system is RI subunits of PKA. Particulars: cited from earlier work.

The source of these data is PMC4964276 (The Biochemical journal, 2016).

Regarding “NGGEPDDAELVRLSKRLVENAVLKAVQQY LEETQ NKNKP GE [AKAP18β(43–83)]”, the “n (sites)” value in assay [1] was 0.98 sites.

As for “SKIP: AKAP that preferentially or specifically binds RI”, the “Binding preference for RI, SKIP” value in the assay on RI subunits of PKA (ref [12],[13]) is listed as “preferentially or specifically bind RI”.

On to “smAKAP: RI-specific AKAP, full-length [reference compound]”, for which the “Binding preference for RI, smAKAP” value with RI subunits of PKA (ref [14]) was “preferentially or specifically bind RI”.
